# Measurements of several laboratories.
# Protocols differ between the studies behind these lines.
# Target: Serine/threonine-protein kinase BRSK1 (BRSK1, Homo sapiens, UniProt Q8TDC3)
# Sequence (Q8TDC3 1-778, as in one of the studies): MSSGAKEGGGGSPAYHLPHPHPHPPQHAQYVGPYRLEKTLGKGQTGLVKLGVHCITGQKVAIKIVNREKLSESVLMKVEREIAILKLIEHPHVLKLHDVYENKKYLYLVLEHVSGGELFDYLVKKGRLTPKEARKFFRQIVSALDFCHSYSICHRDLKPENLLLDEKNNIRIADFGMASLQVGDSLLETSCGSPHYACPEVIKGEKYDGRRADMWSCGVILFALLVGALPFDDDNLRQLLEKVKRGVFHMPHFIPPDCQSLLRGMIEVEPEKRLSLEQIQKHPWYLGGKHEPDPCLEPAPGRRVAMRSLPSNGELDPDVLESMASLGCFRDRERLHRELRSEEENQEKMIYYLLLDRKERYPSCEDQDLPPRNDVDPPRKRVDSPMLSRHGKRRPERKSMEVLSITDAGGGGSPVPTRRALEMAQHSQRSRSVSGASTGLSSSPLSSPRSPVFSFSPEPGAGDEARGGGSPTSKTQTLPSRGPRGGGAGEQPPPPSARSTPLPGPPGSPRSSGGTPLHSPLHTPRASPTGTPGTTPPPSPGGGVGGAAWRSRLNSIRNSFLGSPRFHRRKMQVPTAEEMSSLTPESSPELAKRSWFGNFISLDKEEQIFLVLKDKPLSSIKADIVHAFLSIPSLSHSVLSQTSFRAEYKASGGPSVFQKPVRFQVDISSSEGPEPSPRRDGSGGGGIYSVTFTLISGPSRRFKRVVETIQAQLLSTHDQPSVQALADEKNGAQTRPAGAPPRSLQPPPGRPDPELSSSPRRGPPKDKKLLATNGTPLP
SMILES,test,conditions,measurement,value
CC(C)(O)[C@H]1CC[C@H](Nc2ccc3ncc(-c4cccc(C(F)(F)F)c4)n3n2)CC1,"enzyme activity, inhibitor",1 µM,remaining activity,98.1%
O=C(Nc1cnn(-c2csc(C(=O)NC3COC3)c2)c1)Nc1c(F)cccc1Cl,"enzyme activity, inhibitor",5 µM,remaining activity,99.4%
Nc1nc(Nc2ccc(S(N)(=O)=O)cc2)nn1C(=O)c1c(F)cccc1F,cell-free assay,0.5 µM,remaining signal,49.2%
CN(C)C(=O)Cn1cc(-c2nc(C3(c4ccc(-c5cnc(N)nc5)cc4)CC3)no2)cn1,"cell-free assay, competition with immobilised ligand",1 µM,remaining binding,93%
CC(C)(C)c1nc2c(s1)c1nc(N)ncc1c1ccc(NS(=O)(=O)c3c(F)cccc3F)c(F)c12,"enzyme activity, inhibitor, radiometric",1 µM,remaining activity,102%
CC/C(=N\NC(=O)NCc1cccc(O)c1)c1ccc(O)c(C)c1O,"enzyme activity, inhibitor",0.1 µM,inhibition,1.7%
Oc1cccc(-c2nc(N3CCOCC3)c3oc4ncccc4c3n2)c1,"enzyme activity, inhibitor",10 µM,remaining activity,109%
Cc1ccc(C(=O)Nc2ccc(CN3CCN(C)CC3)c(C(F)(F)F)c2)cc1C#Cc1cnc2cccnn12,"enzyme activity, inhibitor",23.5 nM,remaining activity,83%
CNC(=O)c1ccc(Nc2ncc(C(F)(F)F)c(NCc3nccnc3N(C)S(C)(=O)=O)n2)cc1,"cell-free assay, competition with immobilised ligand",0.1 µM,remaining binding,100%
COc1cc(Nc2cnc(C#N)c(O[C@H](C)CN(C)C)n2)ncc1-c1cnn(C)c1,"enzyme activity, inhibitor, radiometric",10 µM,remaining activity,53%
CC(C)(O)c1cncc(-c2nc3ccc(F)cc3n2C2CC2)c1,"cell-free assay, competition with immobilised ligand",1 µM,remaining binding,100%
FC(F)(F)Oc1cccc(-c2cnc3ccc(-c4ccncc4)nn23)c1,"enzyme activity, inhibitor, radiometric",5 µM,activity vs control,82%
COc1cc2ncnc(Nc3ccc(F)c(Cl)c3)c2cc1OCCCN1CCOCC1,cell-free assay,0.5 µM,remaining signal,92.5%
CCC(=N\O)/C(C)=C/c1ccc(F)cc1,"cell-free assay, competition with immobilised ligand",1 µM,remaining binding,100%
COc1cc2ncnc(Nc3ccc(Oc4ccccc4)c(C)c3C)c2cc1OC,"enzyme activity, inhibitor",1 µM,inhibition,0%
FC(F)c1nc2ccccc2n1-c1nc(N2CCOCC2)nc(N2CCOCC2)n1,"enzyme activity, inhibitor",10 µM,remaining activity,161%
CCN(CC)CCNC(=O)c1c(C)[nH]c(/C=C2\C(=O)Nc3ccc(F)cc32)c1C,"enzyme activity, inhibitor",10 µM,inhibition,82%
N[C@@H]1CCN(c2nccc(-c3cnn4ncccc34)n2)C1,binding,1 µM,remaining binding,100%
Cc1ccc(Nc2nccc(N(C)c3ccc4c(C)n(C)nc4c3)n2)cc1S(N)(=O)=O,"enzyme activity, inhibitor",0.3 µM,inhibition,18%
C[C@H](c1ccnc(Nc2nc3ccc(-c4cc(N(C)C)ncn4)cc3[nH]2)c1)N1CCN(C(=O)CC(F)(F)F)CC1,"cell-free assay, competition with immobilised ligand",0.1 µM,remaining binding,100%
O=C(Nc1cnn(-c2csc(C(=O)NC3COC3)c2)c1)Nc1ccccc1Cl,"enzyme activity, inhibitor",5 µM,remaining activity,85.5%
CN([C@@H]1CCc2c(CC(=O)O)c3ccccc3n2C1)S(=O)(=O)c1ccc(F)cc1,"cell-free assay, competition with immobilised ligand",1 µM,remaining binding,100%
O=C1NC(=O)c2cc(Nc3ccc(F)cc3)c(Nc3ccc(F)cc3)cc21,cell-free assay,0.5 µM,remaining signal,94.3%
Cc1cc(C)c(-n2ccn3nc(-c4cccnc4)cc23)cc1NC(=O)c1cc(C#N)cc(S(F)(F)(F)(F)F)c1,"cell-free assay, competition with immobilised ligand",0.1 µM,remaining binding,84%
Nc1ncnc2occ(-c3ccc(NC(=O)Nc4cc(C(F)(F)F)ccc4F)cc3)c12,"cell-free assay, inhibitor",20 µM,remaining signal,8.4%
C[C@H](c1ccc(F)cc1)N(Cc1cccc(C(=O)O)c1)C(=O)c1cnc2ccccc2c1,"cell-free assay, competition with immobilised ligand",1 µM,remaining binding,100%
CNC(=O)c1cc(Oc2ccc(NC(=O)Nc3ccc(Cl)c(C(F)(F)F)c3)cc2)ccn1,"enzyme activity, inhibitor",10 µM,inhibition,20%
